In brackets after ≈: the same amount, converted by molar mass.

For orientation: CC50 means the concentration at which the toxic effect on the cells reaches its halfway point. By MIC is commonly meant the lowest concentration that inhibits growth of the organism.

Series [1] is described as follows: Selectivity index, ratio of CC50 for African green monkey Vero C1008 cells to MIC for Mycobacterium tuberculosis H37Rv. In kind it is functional. The method, boiled down: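 Selectivity index is CC50 from the MTT assay on Vero C1008 cells over MIC against Mtb H37Rv from the twofold-dilution REMA plate method, where MIC was read visually by the blue-to-pink resazurin change.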

Series [2] in a line: Cytotoxicity against African green monkey Vero C1008 cells after 72 hrs by MTT assay. In kind it is cell-based. The conditions noted are these: chlorocebus sabaeus. The method, boiled down: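 Vero C1008 cells were tested in microtitre plates with an MTT viability read-out, and CC50 values were determined.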
Background: Tetrazolium assays rely on reduction of a dye to a coloured formazan, in cell work by metabolically active cells.

The subject of series [3] is Mycobacterium tuberculosis. Put plainly: Antitubercular activity against Mycobacterium tuberculosis H37Rv assessed as parasite growth inhibition after 7 days by resazurin microtitre assay. In kind it is functional. The conditions noted are these: 168 h. A digest of the protocol:
(§1)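 Mtb H37Rv was tested by resazurin microtitre assay (REMA) with twofold serial dilutions of compound. MIC was read visually as the lowest concentration preventing the dye's blue-to-pink colour change, since pink indicates growth.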
(In general: Resazurin is reduced to fluorescent resorufin, in cell work by metabolically active cells.)

Series [4] has as its system Mycobacterium tuberculosis. Put plainly: Antitubercular activity against Mycobacterium tuberculosis H37Rv assessed as parasite growth inhibition. In kind it is functional. The method, boiled down: as §1

With `CCN(CC)CC(O)CN(Cc1ccc(Cl)cc1)Cc1cc2ccccc2nc1OC` (centres undefined), in series [1], the “Selectivity Index” value was found to be 80.41. The same compound showed a cytotoxic concentration (CC50) at 72 h in series [2] of 808 µM. Moreover, in series [3], the minimal inhibitory concentration (MIC) came out at 10.1 µM (≈ 4.44 µg/mL).

On to `CCN(CC)CC(O)CN(Cc1ccc(C)cc1)Cc1cc2ccccc2nc1OC` (centres undefined), for which, in series [1], the “Selectivity Index” value is given as 52.21. The same compound returned a CC50 at 72 h in series [2] of 1010 µM. Besides, the minimal inhibitory concentration (MIC) in series [3] came out at 19.3 µM (≈ 8.14 µg/mL).

Turning to `NNC(=O)c1ccncc1` [ISONIAZID], in series [1], the “Selectivity Index” value is given as 96. Besides, the MIC in series [3] worked out at 15.3 µM (≈ 2.1 µg/mL).

As for `COc1ccc(CN(Cc2cc3ccccc3nc2OC)CC(O)CN2CCCC2)cc1` (centres undefined), the “Selectivity Index” value in series [1] is on record as 35.59. The same compound displayed a CC50 at 72 h in series [2] of 664 µM. Besides, the minimal inhibitory concentration (MIC) in series [3] is 18.6 µM (≈ 8.12 µg/mL).

As to `COc1nc2ccccc2cc1CN(Cc1ccccc1)CC(O)CN1CCOCC1` (centres undefined), the “Selectivity Index” value in series [1] is 5.69. Moreover, the midpoint of cytotoxicity in series [2], the CC50 at 72 h, lay at 553 µM. Further, the MIC in series [3] is 97.1 µM (≈ 40.9 µg/mL).

On to `COc1nc2ccccc2cc1CN(Cc1ccc(Cl)cc1)CC(O)CN1CCOCC1` (centres undefined), for which, in series [1], the “Selectivity Index” value turned out to be 52.44. Also, the CC50 at 72 h in series [2] turned out to be 1060 µM. Moreover, in series [3], the MIC amounted to 20.2 µM (≈ 9.21 µg/mL).

For `COc1nc2ccccc2cc1CN(Cc1ccc(Cl)cc1)CC(O)CN1CCCC1` (centres undefined), the “Selectivity Index” value in series [1] is recorded as 160.57. This compound also showed a 50% cytotoxic concentration (CC50) at 72 h in series [2] of 898 µM. Besides, in series [3], the MIC came to 5.59 µM (≈ 2.46 µg/mL).

As for `CCN(CC)CC(O)CN(Cc1ccccc1)Cc1cc2ccccc2nc1OC` (centres undefined), the “Selectivity Index” value in series [1] came to 15.1. Also, in series [2], half-maximal cytotoxicity (CC50 at 72 h) was put at 613 µM. Besides, the MIC in series [3] was 40.6 µM (≈ 16.6 µg/mL).

In the case of `COc1ccc(CN(Cc2cc3ccccc3nc2OC)CC(O)CN2CCOCC2)cc1` (centres undefined), in series [1], the “Selectivity Index” value is recorded as 5.86. Further, the cytotoxic concentration (CC50) at 72 h in series [2] was 928 µM. Further, the minimal inhibitory concentration (MIC) in series [3] is 158 µM (≈ 71.5 µg/mL).

`COc1nc2ccccc2cc1CN(Cc1ccccc1)CC(O)CN1CCCC1` (centres undefined): the “Selectivity Index” value in series [1] is on record as 152.86. Besides, it took 792 µM to reach half-maximal cytotoxicity in series [2] (CC50 at 72 h). In addition, in series [3], the MIC is 5.18 µM (≈ 2.1 µg/mL).

Consider `COc1nc2ccccc2cc1CN(Cc1ccc(C)cc1)CC(O)CN1CCOCC1` (centres undefined), for which, in series [1], the “Selectivity Index” value worked out at 40.4. The same compound had a CC50 at 72 h in series [2] of 884 µM. Further, in series [3], the MIC is 21.9 µM (≈ 9.53 µg/mL).

With `COc1nc2ccccc2cc1CN(Cc1ccc(C)cc1)CC(O)CN1CCCC1` (centres undefined), the “Selectivity Index” value in series [1] came out at 115.02. Also, the midpoint of cytotoxicity in series [2], the CC50 at 72 h, lay at 1110 µM. For the same compound, the minimum inhibitory concentration (MIC) in series [3] turned out to be 9.68 µM (≈ 4.06 µg/mL).

Take `CCN(CC)CC(O)CN(Cc1ccc(OC)cc1)Cc1cc2ccccc2nc1OC` (centres undefined): in series [1], the “Selectivity Index” value amounted to 9.19. The compound also gave a CC50 at 72 h in series [2] of 727 µM. The MIC in series [3] was determined as 79.1 µM (≈ 34.6 µg/mL).

Consider `COc1nc2ccc(Br)cc2cc1[C@@H](c1ccccc1)[C@@](O)(CCN(C)C)c1cccc2ccccc12` [BEDAQUILINE], for which, in series [4], the MIC came out at 0.108 µM (≈ 0.06 µg/mL).

(Values after ChEMBL document CHEMBL2440057, “Rational drug design based synthesis of novel arylquinolines as anti-tuberculosis agents” (Bioorg Med Chem Lett, 2013).)
